Source: PubChem BioAssay
Activity calls are given as the source filed them.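 Rule for the calls, unless noted: active = viability at or below 10% of carrier control in both of two separate runs; inconclusive = viability at or below 10% in only one of the two runs; inactive = the rest.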

Columns and labels:
[1] = Her2 expression decrease, cell viability multiplex – SKBR3 breast tumor cells, AlphaScreen, ATP viability, primary screen (AID 461;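 active = Her2 level under about 52% in both replicate screens, with viability over 70% of control, limit read from the data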;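 for Her2 level: lower value means less Her2 protein in the cells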;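 for viability: percent of carrier control wells set as 100% viability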); details: SKBR3 Her2 protein level, 18-24 h, measured here: SKBR3 viability, ATP luminescence, at 10 µM
[2] = biological target: Receptor tyrosine-protein kinase erbB-2 (Homo sapiens) (UniProt P04626); test: as above; details: 18-24 h, at 10 µM, stronger effect = lower value
Chain of Receptor tyrosine-protein kinase erbB-2 (Homo sapiens) (P04626 whole entry, looked up): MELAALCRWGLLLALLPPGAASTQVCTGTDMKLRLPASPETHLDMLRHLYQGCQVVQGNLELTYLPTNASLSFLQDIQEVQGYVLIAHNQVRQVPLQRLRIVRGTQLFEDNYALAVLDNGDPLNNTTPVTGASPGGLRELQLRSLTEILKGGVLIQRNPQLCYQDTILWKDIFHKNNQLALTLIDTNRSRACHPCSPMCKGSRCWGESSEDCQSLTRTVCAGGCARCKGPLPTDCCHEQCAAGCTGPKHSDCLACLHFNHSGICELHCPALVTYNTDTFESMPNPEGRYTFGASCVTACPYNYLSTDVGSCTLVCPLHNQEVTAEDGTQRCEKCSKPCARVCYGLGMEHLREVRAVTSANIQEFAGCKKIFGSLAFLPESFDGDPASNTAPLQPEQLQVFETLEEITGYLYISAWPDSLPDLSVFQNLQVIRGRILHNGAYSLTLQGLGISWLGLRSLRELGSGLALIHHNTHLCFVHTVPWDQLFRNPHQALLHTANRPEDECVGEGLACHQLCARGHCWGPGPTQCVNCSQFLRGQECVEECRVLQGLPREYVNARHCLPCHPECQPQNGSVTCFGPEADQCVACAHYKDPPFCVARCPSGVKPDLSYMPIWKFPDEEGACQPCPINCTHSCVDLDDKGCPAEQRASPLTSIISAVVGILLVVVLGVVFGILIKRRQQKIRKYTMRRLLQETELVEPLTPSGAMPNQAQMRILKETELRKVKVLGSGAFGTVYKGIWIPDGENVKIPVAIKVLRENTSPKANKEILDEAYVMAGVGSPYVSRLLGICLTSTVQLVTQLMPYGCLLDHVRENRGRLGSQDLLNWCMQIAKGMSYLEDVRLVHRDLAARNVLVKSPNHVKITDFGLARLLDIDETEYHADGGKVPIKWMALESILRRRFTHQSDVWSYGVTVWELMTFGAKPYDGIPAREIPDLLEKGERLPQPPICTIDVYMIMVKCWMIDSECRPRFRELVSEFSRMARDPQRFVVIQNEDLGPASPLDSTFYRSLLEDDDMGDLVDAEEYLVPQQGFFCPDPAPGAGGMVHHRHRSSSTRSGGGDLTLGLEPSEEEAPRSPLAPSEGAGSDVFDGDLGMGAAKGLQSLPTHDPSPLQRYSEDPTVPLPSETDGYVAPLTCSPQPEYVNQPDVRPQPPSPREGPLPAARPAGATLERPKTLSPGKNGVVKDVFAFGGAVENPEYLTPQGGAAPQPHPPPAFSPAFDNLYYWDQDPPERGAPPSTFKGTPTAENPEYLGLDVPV

[3] = reduced viability of SK-BR-3 breast cancer cells – cell-based, 24 h, human, pilot screen (AID 572); details: SK-BR-3 viability, CellTiter-Glo luminescence, at 10 µM, stronger effect = lower value;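 note: compound exposure lasted between 18 and 24 h rather than exactly 24 h; 100% = carrier-treated control wells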
[4] = HUVEC growth inhibition – cell-based, human, primary screen (AID 575;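 active = viability at or below 30% in both replicate assays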;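 note: 100% = median of untreated cell wells with 0.1% DMSO on each plate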); details: HUVEC proliferation, CellTiter-Glo luminescence, 72 h; at 10 µM; stronger effect = lower value
Method in brief: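 Test system: primary human umbilical vein endothelial cells. Quantity: 1250 cells/well. Compound: single 10 µM dose, 0.1% DMSO, from 5x medium stock. Timing: 72 h treatment at 37 °C. Detection: ATP-based CellTiter-Glo luminescent read. Benchmarks: vehicle and MePR control wells. Format: 384-well plates coated with collagen.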

[5] = H69AR cell proliferation blockers – human, duplicate replicates, primary screen (AID 580;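 active = viability at or under a set limit in both replicates, limit being median viability minus 3 SD, cut at about 48% in these data, passing the limit was not always enough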;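 note: 100% = mean luminescence of untreated wells and 0% = no signal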); details: H69AR lung tumor cells viability, ATP luminescence, 72 h; at 10 µM; stronger effect = lower value
[6] = MRP1 drug-resistance reversers in H69AR cells – cell-based, doxorubicin co-treatment, pilot screen (AID 601;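 active = viability loss from added drug above about 55%, and viability with drug at most 40%, in both replicates, limit read from the data, passing the limit was not always enough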); details: CellTiter-Glo, 72 h, at 10 µM; for differential viability (reversal): stronger effect = higher value
[7] = yeast transport mutant growth inhibition pilot in 384-well plates, post-Golgi transport modulator project (AID 636; in the data active = inhibition above about 31%); details: absorbance 615 nm, about 18 h, stronger effect = higher value
[8] = growth suppression of yeast trafficking mutant, preliminary HTS, modulators of trafficking downstream of Golgi apparatus project, 1536-format plate, OD 615 nm (AID 637; in the data active = inhibition above about 30%); details: yeast transport mutant growth, absorbance 615 nm, 18 h; stronger effect = higher value
[9] = H69AR cells + 2 uM doxorubicin, measured here: viability with 2 uM doxorubicin, stronger effect = lower value
[10] = H69AR cells, compound alone cytotoxicity

Row | Compound | viability [1] | Her2 level [2] | viability [3] | viability [4] | viability [5] | differential viability (reversal) ([6]; H69AR cells + 2 uM doxorubicin) | viability [6, 9] | viability [6, 10] | inhibition [7] | inhibition [8]
1 | Cc1nnc(SCC(=O)NCCN2C(=O)CSC2=O)s1 | 96.5% | 102% (inactive) | 96.5% (inactive) | 114% (inactive) | 98.3% (inactive) | -1.88% (inactive) | 100% | 98.3% | -3.24% (inactive) | 0.63% (inactive)
2 | O=C1C(Cl)=C(N2CCCCC2)C(=O)N1c1ccccc1Cl | 106% | 79.5% (inactive) | 106% (inactive) | 89.7% (inactive) | 81.8% (inactive) | 1.39% (inactive) | 80.4% | 81.8% | -2.6% (inactive) | 2.95% (inactive)
3 | COc1ccc(N2CCN(c3ccc(N)cc3C#N)CC2)cc1 | 103% | 88.5% (inactive) | 103% (inactive) | 78.2% (inactive) | 95% (inactive) | 2.29% (inactive) | 92.7% | 95% | -3.38% (inactive) | 0.32% (inactive)
4 | CC(NCc1ccco1)C(=O)N1CCc2ccccc2C1 (stereo not given) | 108% | 108% (inactive) | 108% (inactive) | 109% (inactive) | 92.9% (inactive) | 5.48% (inactive) | 87.4% | 92.9% | 1.92% (inactive) | -2.06% (inactive)
5 | O=C(c1ccc(-c2cccc(C(F)(F)F)c2)o1)N1CCOCC1 | 95.5% | 118% (inactive) | 95.5% (inactive) | 72.8% (inactive) | 92.7% (inactive) | 16.1% (inactive) | 76.6% | 92.7% | -4.8% (inactive) | -2.58% (inactive)
6 | Cc1nn(-c2ccc(Cl)cc2)c2sc(C(=O)N3CCN(c4ccccn4)CC3)cc12 | 103% | 80% (inactive) | 103% (inactive) | 51.6% (inactive) | 67.2% (inactive) | 9.58% (inactive) | 57.6% | 67.2% | -5.84% (inactive) | -2.54% (inactive)
7 | CC1CC(=O)C2=C(C1)OC(N)=C(C#N)C2c1coc2ccccc2c1=O (stereo not given) | 108% | 88.5% (inactive) | 108% (inactive) | 95.1% (inactive) | 97.3% (inactive) | 10.6% (inactive) | 86.7% | 97.3% | -7.33% (inactive) | 2.26% (inactive)
8 | Cc1cc(OC(=O)N2CCOCC2)cc(C)c1Cl | 93.5% | 94.5% (inactive) | 93.5% (inactive) | 88.7% (inactive) | 105% (inactive) | 19.9% (inactive) | 84.9% | 105% | -3.55% (inactive) | -6.35% (inactive)
9 | O=C(NCc1ccco1)C1CCN(C(=O)c2cc3sccc3n2Cc2ccc(F)cc2)CC1 | 94.5% | 62.5% (inactive) | 94.5% (inactive) | 56.1% (inactive) | 67.1% (inactive) | -6.56% (inactive) | 73.7% | 67.1% | -5.87% (inactive) | 5.74% (inactive)
10 | Cc1ccc(NC(=O)C2CCCN2C(=O)Oc2ccccc2)cc1 (stereo not given) | 90.5% | 94.5% (inactive) | 90.5% (inactive) | 107% (inactive) | 91.5% (inactive) | -0.415% (inactive) | 91.9% | 91.5% | -6.4% (inactive) | -1.64% (inactive)
11 | COc1ccc(NC(=O)Cn2nnc(-c3ccccc3N)n2)cc1OC | 106% | 108% (inactive) | 106% (inactive) | 94.4% (inactive) | 97.8% (inactive) | 4.44% (inactive) | 93.3% | 97.8% | -5.07% (inactive) | 10% (inactive)
12 | CCOC(=O)COc1ccc(S(=O)(=O)Nc2ccc3c(c2)OCO3)cc1 | 164% | 113% (inactive) | 164% (inactive) | 10.4% (active) | 91% (inactive) | -1.11% (inactive) | 92.1% | 91% | -4.21% (inactive) | 9.02% (inactive)
13 | COc1ccc(-c2nnc3sc(-c4c(OC)cccc4OC)nn23)cc1 | 105% | 93.5% (inactive) | 105% (inactive) | 62.6% (inactive) | 75.9% (inactive) | -7.34% (inactive) | 83.2% | 75.9% | -5.13% (inactive) | -7.58% (inactive)
14 | COc1ccc(N2CCN(Cc3nc4c(c(=O)[nH]c(=O)n4C)n3CC(C)=O)CC2)cc1 | 98.5% | 102% (inactive) | 98.5% (inactive) | 101% (inactive) | 95.4% (inactive) | 10.4% (inactive) | 84.9% | 95.4% | 0% (inactive) | 0.17% (inactive)
15 | COc1ccc(NC(=O)CCCN2C(=O)C3C4C=CC(C4)C3C2=O)c(OC)c1 (stereo not given) | 110% | 94% (inactive) | 110% (inactive) | 82% (inactive) | 102% (inactive) | 5.03% (inactive) | 97.1% | 102% | -5% (inactive) | -5.09% (inactive)
16 | Cc1ccccc1-c1nc(CN2CCC(C(=O)NCCCN3CCOCC3)CC2)c(C)o1 | 86.5% | 107% (inactive) | 86.5% (inactive) | 74% (inactive) | 97.2% (inactive) | 5.29% (inactive) | 91.9% | 97.2% | 1.58% (inactive) | -4.29% (inactive)
17 | O=S1(=O)CC(N2CCCCC2)C(N2CCCCC2)C1 (stereo not given) | 104% | 91.5% (inactive) | 104% (inactive) | 108% (inactive) | 95.3% (inactive) | 16.9% (inactive) | 78.3% | 95.3% | -2.99% (inactive) | 1.27% (inactive)
18 | CC1=C(C(=O)NCc2ccco2)C2(CCC(C)CC2)OC1=O (stereo not given) | 89.5% | 100% (inactive) | 89.5% (inactive) | 94% (inactive) | 84% (inactive) | -0.86% (inactive) | 84.8% | 84% | -4% (inactive) | -5.74% (inactive)
19 | O=C(O)c1cc(/C=N\O)ccc1OCc1ccccc1 | 114% | 106% (inactive) | 114% (inactive) | 95.9% (inactive) | 103% (inactive) | 11.7% (inactive) | 91.2% | 103% | -5.33% (inactive) | 1.29% (inactive)
20 | Cc1onc(-c2c(Cl)cccc2Cl)c1C(N)=O | 103% | 116% (inactive) | 103% (inactive) | 100% (inactive) | 106% (inactive) | 13.6% (inactive) | 92.5% | 106% | -2.03% (inactive) | -5.08% (inactive)
21 | COc1cc(CN(C)CC(=O)c2[nH]c(C)c(C(C)=O)c2C)ccc1OC(F)F | 104% | 82.5% (inactive) | 104% (inactive) | 97.3% (inactive) | 85% (inactive) | 6.44% (inactive) | 78.6% | 85% | -5.2% (inactive) | -5.08% (inactive)
22 | CCN(CC)CCN1C(=O)C(O)=C(C(=O)c2ccco2)C1c1ccccn1 (stereo not given) | 109% | 93% (inactive) | 109% (inactive) | 88.9% (inactive) | 97.7% (inactive) | 1.63% (inactive) | 96% | 97.7% | -3.82% (inactive) | 5.08% (inactive)
23 | COCCNC(=O)CN(C)S(=O)(=O)c1ccc2c(c1)OCCO2 | 107% | 102% (inactive) | 107% (inactive) | 104% (inactive) | 100% (inactive) | 12% (inactive) | 88.2% | 100% | -4.8% (inactive) | -2.26% (inactive)
24 | COc1ccc(-c2cc(C(F)(F)F)nc(SCC(=O)NCc3ccco3)n2)cc1OC | 96.5% | 84% (inactive) | 96.5% (inactive) | 68.1% (inactive) | 55.2% (inactive) | -25.6% (inactive) | 80.9% | 55.2% | -0.66% (inactive) | -0.32% (inactive)
25 | COc1ccc(Br)cc1CNC(=O)CCc1nc(-c2ccc(C)cc2)no1 | 101% | 77.5% (inactive) | 101% (inactive) | 87.4% (inactive) | 94.2% (inactive) | 11.5% (inactive) | 82.7% | 94.2% | -4.34% (inactive) | -4.67% (inactive)
26 | CCCCC(c1nnnn1CS(=O)(=O)c1ccc(C)cc1)N1CCN(c2ccccc2)CC1 (stereo not given) | 102% | 88% (inactive) | 102% (inactive) | 69.5% (inactive) | 90.6% (inactive) | -0.75% (inactive) | 91.3% | 90.6% | -3.29% (inactive) | -1.27% (inactive)
27 | Cc1ccc(Cn2c(SCC(C)C)nc3c2c(=O)n(C)c(=O)n3C)cc1 | 84.5% | 75.5% (inactive) | 84.5% (inactive) | 62.2% (inactive) | 77.5% (inactive) | -12.6% (inactive) | 90.1% | 77.5% | -1.84% (inactive) | 9.34% (inactive)
28 | NC(=O)C1(N2CCCCC2)CCN(Cc2ccccc2Cl)CC1 | 102% | 77% (inactive) | 102% (inactive) | 87.8% (inactive) | 83.8% (inactive) | 3.07% (inactive) | 80.8% | 83.8% | -6.62% (inactive) | -1.17% (inactive)
